Measurements as given in ChEMBL document CHEMBL4602728, “6-Amino[1,2,5]oxadiazolo[3,4-b]pyrazin-5-ol Derivatives as Efficacious Mitochondrial Uncouplers in STAM Mouse Model of Nonalcoholic Steatohepatitis” (J Med Chem, 2020).
Values belong to the compound of their own block, whether it stands above or below them. Calls of active or inactive are those of the source.

Experiments:
[1] = Induction of mitochondrial uncoupling in rat L6 cells assessed as increase in oxygen consumption rate incubated for 90 mins by Seahorse XF analyzer based assay; type: mitochondria, Mitochondria
[2] = Solubility of compound in PBS at pH 7.4; type: physicochemical; conditions: buffer
[3] = Toxicity in C57BL/6 mouse model of streptozotocin-induced nonalcoholic steatohepatitis assessed as increase in plasma cholesterol level at 25 mg/kg/day, po formulated into HFD administered for 21 days measured post last dose by […] reagent based colorimetric method; type: organism-based; conditions: in vivo, 504 h
Outline: (§1)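 Cholesterol was measured in day-21 nonfasting plasma of STAM male mice on 25 mg kg−1 d−1 drug in high-fat diet. The colorimetric assay used Infinity cholesterol reagent at 37 °C for 5–20 min, reading absorbance at 500 nm minus 660 nm background. Values were interpolated from a cholesterol standard curve. n = 8; Kruskal–Wallis test.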

[4] = test system: Mus musculus; experiment: (§2) Anti-hepatosteatosis activity in C57BL/6 mouse model of streptozotocin-induced nonalcoholic steatohepatitis assessed as reduction in ALT level at 10 mg/kg/day, po administered for 21 days formulated into HFD measured post-last dose; type: functional, organism-based
[5] = test system: Mus musculus; experiment: as §2, with “fibrosis score” for “reduction in ALT level”, “dose by Picro-Sirius red staining based histopathological analysis (reference value: 0.91 +/- 0.09 %)” for “dose”; type: functional
[6] = Toxicity in C57BL/6 mouse model of streptozotocin-induced nonalcoholic steatohepatitis assessed as effect on liver weight at 10 mg/kg/day, po formulated into HFD administered for 21 days measured during compound dosing; type: organism-based; conditions: in vivo, 504 h
[7] = Toxicity in C57BL/6 mouse model of streptozotocin-induced nonalcoholic steatohepatitis assessed as change in plasma AST level at 10 mg/kg/day, po formulated into HFD administered for 21 days measured post last dose; type: organism-based; conditions: in vivo, 504 h
[8] = Toxicity in C57BL/6 mouse model of streptozotocin-induced nonalcoholic steatohepatitis assessed as effect on body weight at 10 mg/kg/day, po formulated into HFD administered for 21 days measured during compound dosing; type: organism-based; conditions: in vivo, 504 h
[9] = test system: Mus musculus; experiment: Anti-hepatosteatosis activity in C57BL/6 mouse model of streptozotocin-induced nonalcoholic steatohepatitis assessed as reduction in liver triglyceride level at 10 mg/kg/day, po administered for 21 days formulated into HFD measured post-last dose by triglyceride E test based assay; type: functional, organism-based
[10] = Toxicity in C57BL/6 mouse model of streptozotocin-induced nonalcoholic steatohepatitis assessed as decrease in food consumption per cage at 10 mg/kg/day, po formulated into HFD administered for 21 days measured during compound dosing relative to control; type: organism-based; design: scale not given: the % may be the effect or the level left; conditions: in vivo, 504 h
[11] = Half life in C57BL/6 mouse at 10 mg/kg, po administered via gavage by LC/MS-MS analysis; type: ADME, organism-based; conditions: in vivo
Outline: (§3)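 Male C57BL/6 mice aged 9–12 weeks received a single 10 mg/kg oral gavage bolus. The vehicle was methylcellulose 90–91%, Tween 80 2–3% and DMSO 6–8% (v/v). Tail-tip blood was drawn into heparinized capillaries and spun at 2000g for 10 min. Plasma was extracted with acetonitrile:methanol (9:1) and quantified by LC–MS/MS against spiked plasma standards (1–100 ng). n = 3.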

[12] = Cmax in C57BL/6 mouse at 10 mg/kg, po administered via gavage by LC/MS-MS analysis; type: ADME, organism-based; design: dose 10 mg/kg, route oral; conditions: in vivo; outline: as §3
[13] = Toxicity in C57BL/6 mouse model of streptozotocin-induced nonalcoholic steatohepatitis assessed as effect on body weight at 25 mg/kg/day, po formulated into HFD administered for 21 days measured during compound dosing; type: organism-based; conditions: in vivo, 504 h
Outline: (§4)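 STAM male mice received the compound premixed in high-fat diet for 21 days from 6 weeks of age, at 25 mg kg−1 d−1. Body weight was recorded, and livers were weighed after sacrifice at 9 weeks of age. n = 8 per group; Kruskal–Wallis test.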

[14] = Toxicity in C57BL/6 mouse assessed as increase in body temperature at 5 to 50 mg/kg, po measured upto 4 hrs by rectal probe thermometry; type: organism-based; conditions: in vivo
Outline: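 Male C57BL/6 mice received a single oral gavage of vehicle or compound at 5, 20 or 50 mg/kg. The vehicle was methylcellulose, Tween 80 and DMSO. Core body temperature was taken with a rectal probe thermometer at set time points. n = 3; two-way repeated measures ANOVA.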

[15] = Drug distribution in C57BL/6 mouse liver at 10 mg/kg, po administered via gavage measured after 1 hr by LC/MS-MS analysis; type: ADME, organism-based; conditions: read-out: Drug uptake
Outline: (§5)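 Male C57BL/6 mice received a single 10 mg/kg oral gavage and were euthanized by cervical dislocation at 1 h. Tissues were rinsed in PBS, snap-frozen, pulverized in liquid nitrogen and homogenized, then spun at 10 000g for 10 min. Supernatants were extracted with acetonitrile:methanol (9:1) and quantified by LC–MS/MS against spiked standards. n = 3.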

[16] = Toxicity in C57BL/6 mouse model of streptozotocin-induced nonalcoholic steatohepatitis assessed as effect on plasma glucose level at 25 mg/kg/day, po formulated into HFD administered for 21 days measured post last dose by […]; type: organism-based; conditions: in vivo, 504 h
Outline: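 Nonfasting whole-blood glucose was read with a glucose meter at sacrifice (day 21) in STAM male mice dosed at 25 mg kg−1 d−1 via high-fat diet. Readings above 900 mg/dL were recorded as 900 mg/dL. n = 8; one-way ANOVA.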

[17] = test system: Mus musculus; experiment: (§6) Anti-hepatosteatosis activity in C57BL/6 mouse model of streptozotocin-induced nonalcoholic steatohepatitis assessed as reduction in ALT level at 25 mg/kg/day, po administered for 21 days formulated into HFD measured post-last dose; type: functional, organism-based
Outline: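 STAM male mice were dosed with compound premixed into high-fat diet (57 kcal % fat) from 6 weeks of age for 21 days, at 25 mg kg−1 d−1. They were sacrificed at 9 weeks of age by cardiac puncture under isoflurane. Nonfasting heparinized blood was spun at 1000g for 15 min at 4 °C, and plasma ALT was read on a dry-chemistry analyzer. n = 8 male mice per group; mean ± SEM.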

[18] = Toxicity in C57BL/6 mouse model of streptozotocin-induced nonalcoholic steatohepatitis assessed as effect on plasma triglyceride level at 25 mg/kg/day, po formulated into HFD administered for 21 days measured post last dose by GPO reagent based colorimetric method; type: organism-based; conditions: in vivo, 504 h
Outline: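 Plasma triglyceride was measured in day-21 nonfasting plasma from STAM male mice given 25 mg kg−1 d−1 in high-fat diet. Samples were incubated with GPO reagent at 37 °C for 5–20 min until absorbance at 500 nm stabilized. Values were interpolated from a glycerol standard curve. n = 8; Kruskal–Wallis test.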

[19] = test system: Mus musculus; experiment: as §6, with “fibrosis score” for “reduction in ALT level”, “dose by Picro-Sirius red staining based histopathological analysis (reference value: 0.91 +/- 0.09 %)” for “dose”; type: functional
[20] = Drug distribution in C57BL/6 mouse kidney at 10 mg/kg, po administered via gavage measured after 1 hr by LC/MS-MS analysis; type: ADME, organism-based; conditions: read-out: Drug uptake; outline: as §5
[21] = Toxicity in C57BL/6 mouse model of streptozotocin-induced nonalcoholic steatohepatitis assessed as effect on plasma cholesterol level at 25 mg/kg/day, po formulated into HFD administered for 21 days measured post last dose by […] reagent based colorimetric method; type: organism-based; conditions: in vivo, 504 h; outline: as §1
[22] = Toxicity in C57BL/6 mouse model of streptozotocin-induced nonalcoholic steatohepatitis assessed as effect on liver weight at 25 mg/kg/day, po formulated into HFD administered for 21 days measured during compound dosing; type: organism-based; conditions: in vivo, 504 h; outline: as §4
[23] = test system: Mus musculus; experiment: Anti-hepatosteatosis activity in C57BL/6 mouse model of streptozotocin-induced nonalcoholic steatohepatitis assessed as reduction in liver triglyceride level at 25 mg/kg/day, po administered for 21 days formulated into HFD measured post-last dose by triglyceride E test based assay; type: functional, organism-based
Outline: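 STAM male mice received 25 mg kg−1 d−1 in high-fat diet for 21 days and were killed at 9 weeks of age. The right liver lobe was snap-frozen. Total lipids were extracted by Folch's method, with homogenization in chloroform–methanol (2:1, v/v) and overnight incubation at room temperature. n = 8 per group; one-way ANOVA.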

[24] = test system: Mus musculus; experiment: Anti-hepatosteatosis activity in C57BL/6 mouse model of streptozotocin-induced nonalcoholic steatohepatitis assessed as reduction in inflammation score at 25 mg/kg/day, po administered for 21 days formulated into HFD measured post-last dose by […] based histopathological analysis; type: functional, organism-based
Outline: (§7)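 Liver tissue came from STAM male mice fed drug-containing high-fat diet at 25 mg kg−1 d−1 for 21 days from 6 weeks of age. Pieces of the left lateral lobe were Bouin-fixed and paraffin-embedded, then H&E-stained. A pathologist scored steatosis, inflammation and ballooning using the Kleiner NAFLD activity score criteria. n = 8 per group; Kruskal–Wallis test.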

[25] = test system: Mus musculus; experiment: Anti-hepatosteatosis activity in C57BL/6 mouse model of streptozotocin-induced nonalcoholic steatohepatitis assessed as reduction in steatosis score at 25 mg/kg/day, po administered for 21 days formulated into HFD measured post-last dose by […] based histopathological analysis; type: functional, organism-based; outline: as §7
[26] = Toxicity in C57BL/6 mouse model of streptozotocin-induced nonalcoholic steatohepatitis assessed as effect on food consumption per cage at 25 mg/kg/day, po formulated into HFD administered for 21 days measured during compound dosing (reference value: 318 +/- 13 g); type: organism-based; conditions: in vivo, 504 h
[27] = target: Voltage-gated inwardly rectifying potassium channel KCNH2 (Homo sapiens, UniProt Q12809); experiment: Inhibition of human ERG by Qpatch method
Chain of Voltage-gated inwardly rectifying potassium channel KCNH2 (Q12809 whole entry): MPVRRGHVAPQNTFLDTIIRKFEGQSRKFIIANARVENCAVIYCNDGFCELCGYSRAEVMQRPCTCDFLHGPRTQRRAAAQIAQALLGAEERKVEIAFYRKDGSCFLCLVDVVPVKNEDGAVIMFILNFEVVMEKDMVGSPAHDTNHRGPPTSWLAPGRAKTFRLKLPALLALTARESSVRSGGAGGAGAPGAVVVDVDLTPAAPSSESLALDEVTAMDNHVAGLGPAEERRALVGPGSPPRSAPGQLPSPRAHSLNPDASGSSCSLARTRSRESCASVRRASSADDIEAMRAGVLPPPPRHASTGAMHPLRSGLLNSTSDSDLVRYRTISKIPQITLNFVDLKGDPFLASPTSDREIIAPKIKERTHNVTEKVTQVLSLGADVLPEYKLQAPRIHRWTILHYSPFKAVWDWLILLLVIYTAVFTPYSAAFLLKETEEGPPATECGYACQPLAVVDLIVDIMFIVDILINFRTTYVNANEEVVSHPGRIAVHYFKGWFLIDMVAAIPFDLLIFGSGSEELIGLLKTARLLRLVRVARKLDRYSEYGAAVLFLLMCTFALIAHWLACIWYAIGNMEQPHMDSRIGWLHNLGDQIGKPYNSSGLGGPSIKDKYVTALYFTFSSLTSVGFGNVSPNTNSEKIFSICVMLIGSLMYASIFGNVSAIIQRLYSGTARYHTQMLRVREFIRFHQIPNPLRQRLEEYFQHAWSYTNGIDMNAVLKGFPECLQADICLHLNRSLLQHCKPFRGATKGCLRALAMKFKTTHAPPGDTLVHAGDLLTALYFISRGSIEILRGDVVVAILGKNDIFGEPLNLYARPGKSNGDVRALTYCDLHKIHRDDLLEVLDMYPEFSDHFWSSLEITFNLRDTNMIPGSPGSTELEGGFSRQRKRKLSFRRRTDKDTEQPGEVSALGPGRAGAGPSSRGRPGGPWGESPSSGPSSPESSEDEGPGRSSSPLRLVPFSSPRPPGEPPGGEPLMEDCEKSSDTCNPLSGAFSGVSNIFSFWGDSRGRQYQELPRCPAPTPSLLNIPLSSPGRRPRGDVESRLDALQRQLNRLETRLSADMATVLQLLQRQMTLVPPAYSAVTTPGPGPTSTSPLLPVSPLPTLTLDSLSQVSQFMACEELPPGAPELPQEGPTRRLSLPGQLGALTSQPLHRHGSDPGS

[28] = test system: Mus musculus; experiment: Anti-hepatosteatosis activity in C57BL/6 mouse model of streptozotocin-induced nonalcoholic steatohepatitis assessed as reduction in ballooning score at 25 mg/kg/day, po administered for 21 days formulated into HFD measured post-last dose by […] based histopathological analysis; type: functional, organism-based; outline: as §7
[29] = Toxicity in C57BL/6 mouse model of streptozotocin-induced nonalcoholic steatohepatitis assessed as change in plasma AST level at 25 mg/kg/day, po formulated into HFD administered for 21 days measured post last dose; type: organism-based; conditions: in vivo, 504 h
Outline: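 Plasma was taken at day 21 from STAM mice fed drug in high-fat diet at 25 mg kg−1 d−1. AST activity was read with Infinity AST reagent at 37 °C, measuring absorbance at 340 nm every minute for 20 min. U/L was calculated from ΔA/min times a factor based on the NADH molar absorption coefficient, sample volume and path length. n = 8; one-way ANOVA.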

[30] = Half life in Swiss albino mouse at 10 mg/kg, po administered via gavage by LC/MS-MS analysis; type: ADME, organism-based; conditions: in vivo
Outline: (§8)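 Swiss Albino mice were given 10 mg/kg by oral gavage in a triturated Tween 80/0.5% (w/v) methylcellulose formulation, with three replicates per time point. Plasma was precipitated with acetonitrile containing telmisartan internal standard and analyzed by LC–MS/MS using transition m/z 286 → 125. Concentrations came from a standard curve (1–1000 ng/mL).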

[31] = Cmax in Swiss albino mouse at 10 mg/kg, po administered via gavage by LC/MS-MS analysis; type: ADME, organism-based; design: dose 10 mg/kg, route oral; conditions: in vivo; outline: as §8

SMILES: Fc1cccc(Nc2nc3nonc3nc2Nc2ccccc2F)c1
- EC50 [1]: 0.19 µM
- solubility [2]: < 10 µM

SMILES: CCCc1nc2c(C)cc(-c3nc4ccccc4n3C)cc2n1Cc1ccc(-c2ccccc2C(=O)O)cc1
- Activity [3]: Toxic
- Activity [4]: Active
- Activity [5]: 0.6%
- Activity [6]: Toxic
- Activity [7]: Non-Toxic
- Activity [8]: Toxic
- Activity [9]: Active
- Activity [10]: 9%

SMILES: Oc1nc2nonc2nc1Nc1ccc(OC(F)(F)F)cc1
- EC50 [1]: 4.3 µM
- Activity [13]: Non-Toxic
- Activity [14]: Non-Toxic
- concentration at 1 h [15]: 15800 ng/g
- Activity [16]: Non-Toxic
- half-life [11]: 342 min
- solubility [2]: > 500 µM
- Activity [17]: Active
- Activity [18]: Non-Toxic
- Activity [19]: 0.62%
- concentration at 1 h [20]: 9200 ng/g
- Activity [21]: Non-Toxic
- Activity [22]: Non-Toxic
- Activity [23]: Active
- Activity [24]: Active
- Activity [25]: Active
- Cmax [12]: 80.9 µM
- Activity [26]: 331 g
- inhibition (INH) [27]: Not Active
- Activity [28]: Active
- Activity [29]: Non-Toxic

SMILES: Oc1nc2nonc2nc1NC12CC3CC(CC(C3)C1)C2
- EC50 [1]: 7 µM
- half-life [30]: 66 min
- Cmax [31]: 18 µM

SMILES: Oc1nc2nonc2nc1Nc1ccccc1OC(F)(F)F
- EC50 [1]: 7.1 µM

SMILES: CC12CC3CC(C)(C1)CC(Nc1nc4nonc4nc1O)(C3)C2
- EC50 [1]: 2 µM

The next lines start with the values.

- EC50 [1]: 3.9 µM
- half-life [11]: 36 min
- Cmax [12]: 22.3 µM
SMILES: CC(C)(C)c1ccc(Nc2nc3nonc3nc2O)cc1

- EC50 [1]: 2.1 µM
- half-life [11]: 42 min
- Cmax [12]: 12 µM
SMILES: CCCCc1ccc(Nc2nc3nonc3nc2O)cc1

- EC50 [1]: 3.7 µM
- half-life [11]: 18 min
- Cmax [12]: 3.4 µM
SMILES: CCCCOc1ccc(Nc2nc3nonc3nc2O)cc1

- EC50 [1]: 4 µM
- half-life [11]: 24 min
- Cmax [12]: 12.5 µM
SMILES: Oc1nc2nonc2nc1Nc1ccc2ccccc2c1

- EC50 [1]: 2.3 µM
SMILES: CCCCOc1cccc(Nc2nc3nonc3nc2O)c1

- EC50 [1]: 3.3 µM
SMILES: CCCCCCc1ccc(Nc2nc3nonc3nc2O)c(F)c1
